Tested on: MS2 coat protein
Test: apparent Kd, MS2 coat protein; higher = weaker binding; RNA-MaP array
Procedure, shortened: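 For each design, the apparent Kd is the median of binding-curve fits across its clusters. Designs measured on fewer than 10 clusters were dropped. The RNAs were transcribed from sequenced DNA templates on an Illumina sequencing chip and incubated at room temperature, with or without input ligand, with fluorescently labeled MS2 coat protein at 1.5 nM to 3 μM.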

[1] = designed as: OFF switch for flavin mononucleotide, no ligand
[2] = ligand present: flavin mononucleotide, designed as: OFF switch for flavin mononucleotide
[3] = designed as: ON switch for flavin mononucleotide, no ligand
[4] = ligand present: flavin mononucleotide, designed as: ON switch for flavin mononucleotide
[5] = designed as: OFF switch for theophylline, no ligand
[6] = ligand present: theophylline, designed as: OFF switch for theophylline
[7] = designed as: OFF switch for tryptophan, no ligand
[8] = ligand present: tryptophan, designed as: OFF switch for tryptophan
[9] = designed as: ON switch for theophylline, no ligand
[10] = ligand present: theophylline, designed as: ON switch for theophylline
[11] = designed as: ON switch for tryptophan, no ligand
[12] = ligand present: tryptophan, designed as: ON switch for tryptophan

UCCCGCUGCACAGGAUAUUGGAAAAUACAUGAGGAUCACCCAUGUGCUUAUAUGAGGUCUGCCUCCAAGAAGGGUGAGAUAAUC
apparent Kd [1]: 0.113 µM
apparent Kd [2]: 0.0896 µM

CACUGACAACGAGGAUAUGGUCGAGCCAGACAUGAGGAUCACCCAUGUAUCGAAAGCAAUAAACUCCAGAAGGCGUAACAGUUG
apparent Kd [3]: 0.0104 µM
apparent Kd [4]: 0.0116 µM

AAUAAGUUAGGAUAUUCAGGAGCAGCGCAAUGGUACGAGUCGAAGAAGGAACAUGAGGAUCACCCAUGUGAACC
apparent Kd [1]: 0.0112 µM
apparent Kd [2]: 0.0115 µM

ACAUAGUAAGGAUAUCUCCUGUUCGAGAAAGAGAGGCAUAAAGAGAAGGUACAUGAGGAUCACCCAUGUGACGA
apparent Kd [1]: 0.00751 µM
apparent Kd [2]: 0.00726 µM

CUCGGAACAAUCGAUACCAGUUCUCAUGGAUUGCAGCAGUACAUGAGGAUCACCCAUGUAAACCCUUGGCAGCGAAGAACAAGAC
apparent Kd [5]: 0.0327 µM
apparent Kd [6]: 0.0553 µM

AGUUCACAGGUGAGGAUAUCGGAGCACACAGACAGCGAGAAGGCACAUGAGGAUCACCCAUGUGGUCAGAAAAC
apparent Kd [1]: 0.00873 µM
apparent Kd [2]: 0.0108 µM

CUCGUGUGAGGAUAUUGAUCACAGGUCACGGUGCAGGAAUACAAGAAGGCACAUGAGGAUCACCCAUGUAACCG
apparent Kd [1]: 0.0157 µM
apparent Kd [2]: 0.045 µM

CAGCAACAAUUGGAUACCAGCCAUUACAGGUAUCAUUAUAACAUGAGGAUCACCCAUGUAGGCCCUUGGCAGCCAUUGGUGUAAG
apparent Kd [5]: 0.0391 µM
apparent Kd [6]: 0.106 µM

CCGGCGGAAGGAUAUUGCGAUGACCACAUGAGGAUCACCCAUGUCAACUUGAUCCGGGUACAAGAAGGUCCAGCGA
apparent Kd [1]: 0.0193 µM
apparent Kd [2]: 0.0159 µM

UCCUUGGAGUCAGGAUAUGUCGACAACGGAAUGACAGAAGGGACUUGGCAGCUUAAUUCUUCAGUACAUGAGGAUCACCCAUGU
apparent Kd [1]: 0.00935 µM
apparent Kd [2]: 0.00919 µM

GGAUCACAUGAGGAUCACCCAUGUCAGGAUAUUAUGCCCUCCCAGUUGCUGAGACAUUUAAGAAGGGACGUGUA
apparent Kd [1]: 0.0135 µM
apparent Kd [2]: 0.0143 µM

GACGUGGUGAAGAAGGGCUGACGUAACCGGUGAGCAGGAUAUUCGACUCAUUAAUACAUGAGGAUCACCCAUGUUCGGUAGCGC
apparent Kd [1]: 0.0248 µM
apparent Kd [2]: 0.068 µM

CCUGCAGGUCAGGAUAUCAUAUCUGGCUAACUAUGAGAAGGGACAACAUGAGGAUCACCCAUGUGGUGAUAACA
apparent Kd [1]: 0.666 µM
apparent Kd [2]: 0.509 µM

GCAGAUACCAUGAGUCGACAUGAGGAUCACCCAUGUACUCCCAGAAGGAUGUACUUUGUUCAAGCAUAGGAUAUGGGCCGAACC
apparent Kd [3]: 0.114 µM
apparent Kd [4]: 0.056 µM

GCGUGUUAUAGUCAUCGUGAGCGUCCAUCCCGAGGACCGGUACGGCCGCCACUCGCCACAGGACAUGAGGAUCACCCAUGUUAUG
apparent Kd [7]: 0.015 µM
apparent Kd [8]: 0.017 µM

GCACACAUGAGUUAGGAUAUAUGUUGUGAGACAUGAGGAUCACCCAUGUGUGCAUUGCUUAUAAUAUAGAAGGAACCCAGGUCGGC
apparent Kd [3]: 0.0255 µM
apparent Kd [4]: 0.0171 µM

GAAUAAAAUAUAAUAAGAAAACAUGAGGAUCACCCAUGUACAAGAAGGGAGAAACUUAACAUAACUCAGGAUAUUGUUAUAUCA
apparent Kd [3]: 0.0289 µM
apparent Kd [4]: 0.0222 µM

AACUGAAGCACCUUAUGCGGCGGCAAAACCCGAGGACCGGUACGGCCGCCACUCGAGUCGCAACAUGAGGAUCACCCAUGUGUAU
apparent Kd [7]: 0.0513 µM
apparent Kd [8]: 0.117 µM

GCGCUAUUUAUUGAUACCAGAUACAGGAAUCACAUGAGGAUCACCCAUGUGGAAUGAAGGAUCCCUUGGCAGCAAUAGUCAAAAU
apparent Kd [9]: 0.0178 µM
apparent Kd [10]: 0.0109 µM

GCUAGACAUGAGGAUCACCCAUGUGAGGAUAUUAGCCAAUCGAGUAAUCCGCUAUAGUUAAGAAGGCACGUGAU
apparent Kd [1]: 0.0167 µM
apparent Kd [2]: 0.016 µM

UAGCGUUCCUCAGGAUAUCCUUAAGUGGACAUGAGGAUCACCCAUGUGUGAUUCUGGGUGUUAUGGGAGAAGGGAGGGUGAUGA
apparent Kd [1]: 0.299 µM
apparent Kd [2]: 0.0475 µM

GGUAUCGUAGGAUAUUAAUGUAGCCACAUGAGGAUCACCCAUGUAGUUCUAGUGGACCGUUAAGAAGGACGUGAUC
apparent Kd [1]: 0.0661 µM
apparent Kd [2]: 0.0828 µM

GGUCUACAUGAGGAUCACCCAUGUGAGUUCACGGCAGGAUAUGGGUGCCUUUUUAGGCUACCAGAAGGGCCCUCUG
apparent Kd [3]: 0.0381 µM
apparent Kd [4]: 0.0192 µM

AAACGGUAAGGAUAUCCACCAGGAUUGGAGCCACCUAAUUCGGAGAAGGUACAUGAGGAUCACCCAUGUCGGGU
apparent Kd [1]: 0.146 µM
apparent Kd [2]: 0.124 µM

GAUCGACAUGAGGAUCACCCAUGUGAGGAUAUACCGCGGACUCCGUCUGCAUGUUAGGGUAGAAGGCACCGAGC
apparent Kd [1]: 0.0141 µM
apparent Kd [2]: 0.0131 µM

AGACUCCUAGCAGGAUAUGUUCAAGGAACAAAGAGAACAUGAGGAUCACCCAUGUACACAUAUGAACAGAAGGGCUGAAGAAAA
apparent Kd [3]: 0.00824 µM
apparent Kd [4]: 0.00666 µM

GUAGAACCGCAGAAGGCAUUGAUUCGAGAGCGAUGAGGAUAUGCUCGUCGACAUGAGGAUCACCCAUGUUUACGAUUGAGAUAU
apparent Kd [3]: 0.0151 µM
apparent Kd [4]: 0.00974 µM

GACCUGUUAGGAUAUCGAAGGAGUCAAUACCAAGUGAGACACGAGAAGGAACAUGAGGAUCACCCAUGUGAACC
apparent Kd [1]: 0.0114 µM
apparent Kd [2]: 0.0157 µM

GACGGACAUGAGGAUCACCCAUGUUCUGGCAGCGUAGGAUAUGAAGGGAUGAUUGUACGUUCAGAAGGACGACCUG
apparent Kd [3]: 0.0103 µM
apparent Kd [4]: 0.00753 µM

CUUUGACGUGAGAAGGUGCAGGGAAUACACAAGCAAGGAUAUCAUGCACAUGAGGAUCACCCAUGUCCUGUAACGUUUGGUGAC
apparent Kd [1]: 0.437 µM
apparent Kd [2]: 0.302 µM

ACUGUACUGGGAGGAUAUGGAGAGUUACCGUAAAUAAUCUACUAGACAUGAGGAUCACCCAUGUUCCAGAAGGCCCCAUGGACC
apparent Kd [3]: 0.0149 µM
apparent Kd [4]: 0.0104 µM

ACUGAUUAUGUGAGGAUAUCGCUUUCAGGCAGAAACGAGAAGGCACAUGAGGAUCACCCAUGUUACGUCCACUG
apparent Kd [1]: 0.00664 µM
apparent Kd [2]: 0.00956 µM

GCAUGCGGCAAGGAUAUCAAUGCUAUGGUCUAAUGAGAAGGUGCCACAUGAGGAUCACCCAUGUUUCCGGCGAG
apparent Kd [1]: 0.0308 µM
apparent Kd [2]: 0.123 µM

GUAUUACGGACGGCCGCCACUGUGGGACAUGAGGAUCACCCAUGUGGCGCUACUUACAAGUGCGACAGGACCGGGUCAUGGUUUG
apparent Kd [11]: 0.811 µM
apparent Kd [12]: 0.301 µM

UUCUAUGUGACAGGAUAUAGACUCCACCAGUUUCUAGAAGGGUCACAGACGGAUCUUUAUUUGUCACAUGAGGAUCACCCAUGU
apparent Kd [3]: 0.0287 µM
apparent Kd [4]: 0.00971 µM

CUUCCACGAGGAUAUCCGUUAACGGACAUGAGGAUCACCCAUGUUAUCCUCACGUCAGCAGGAGAAGGCGUCUCAU
apparent Kd [1]: 0.0225 µM
apparent Kd [2]: 0.033 µM

GAUUCACAUGAGGAUCACCCAUGUCAGGAUAUGACUUGAGCUGUCUCCGAUCGAGCCAUCAGAAGGGACUGGAA
apparent Kd [1]: 0.03 µM
apparent Kd [2]: 0.0278 µM

CAUUCUUUAGUAAGGAUAUCAACUUGUUUAUAUAAUGAGAAGGUACAUGAGGAUCACCCAUGUCUCACAUCGGU
apparent Kd [1]: 0.00872 µM
apparent Kd [2]: 0.0079 µM

UCUCGUGUGAAGGAUAUAGAUAUUUAACAAAAGCUAGAAGGUCAAACAUGAGGAUCACCCAUGUUUACAUAGGA
apparent Kd [1]: 0.00877 µM
apparent Kd [2]: 0.0109 µM

GAUUCGCAGUCGGCCGCCACUAACAUGAGCUGCUAGUUAUUAUCACAUGAGGAUCACCCAUGUCUUAGGACCGGGACAACCUGUU
apparent Kd [11]: 0.0777 µM
apparent Kd [12]: 0.0711 µM

UCCGGUGACCUAGGAUAUCGUUCAACUAACAUGAGGAUCACCCAUGUGGUCUGUUUUAUGCCUGUCGAGAAGGAGGUGGAUAAG
apparent Kd [1]: 0.0642 µM
apparent Kd [2]: 0.0556 µM

CUCGGAAACGGAGGAUAUAGCUGAAGAGGAUUACUAGAAGGCCGAGACAUGAGGAUCACCCAUGUUUUCUCAAGUCGCAGUUUA
apparent Kd [1]: 0.00793 µM
apparent Kd [2]: 0.00948 µM

AGACACAUGAGGAUCACCCAUGUACACGAGCGAGGACCGGUACGGCCGCCACUCGUCCAAGCAACUAAUGAGACUCGUAAGAUGG
apparent Kd [11]: 0.0246 µM
apparent Kd [12]: 0.0293 µM

UACAAAUAUCAUUACAUGAGGAUCACCCAUGUGGGACGUCGUAGAAGGGAGAUUCAAAUACAAGCUCAGGAUAUACAACUUCUG
apparent Kd [3]: 0.181 µM
apparent Kd [4]: 0.0801 µM

GAACAACAUGAGGAUCACCCAUGUCAGGAUACCAGUCGAAAGUCAGACCCUUGGCAGCCUAUCACUCAGCAAAUAGAUAGUACAA
apparent Kd [9]: 0.0152 µM
apparent Kd [10]: 0.0137 µM

AAGUACUUUGAGAAGGACCUCUCGAACAUGAGGAUCACCCAUGUCACGGAGUACCCGAUCGGCUGGUAGGAUAUCAUGGUACCG
apparent Kd [3]: 0.00989 µM
apparent Kd [4]: 0.00815 µM

UGGGCGGAAGGAUAUACAUGAGGAUCACCCAUGUGUCUUUUGCUGAUGGGUGCAUAGUGUAGAAGGUCCAGUGU
apparent Kd [1]: 0.0937 µM
apparent Kd [2]: 0.0387 µM

UUGCAAUAGUAGAAGGACCACUCAAGUGUGACGGUAGGAUAUACGGUACAUGAGGAUCACCCAUGUGAGACUACAGCCCUCUCC
apparent Kd [1]: 0.02 µM
apparent Kd [2]: 0.0219 µM

CUACAUGAGGAUCACCCAUGUGCCUCUGGUCAGGGUCACUACGAGGAUAUAAUAGUUUAGACGAGUUAGAAGGCGUAUGAGUUA
apparent Kd [1]: 0.111 µM
apparent Kd [2]: 0.0774 µM

CCACGACUAGGAUAUACCUAUGUUCACUCGUGAUCAAGGACACAUGAGGAUCACCCAUGUAGAAGGAGUCGCUA
apparent Kd [1]: 0.00884 µM
apparent Kd [2]: 0.0106 µM

AUAUUUUUGUAAUGACAUGAGGAUCACCCAUGUAUCAAUGUAAGAAGGAGGAAAUAAACACGAUCCUAGGAUAUUAGGUGAUUA
apparent Kd [3]: 0.0445 µM
apparent Kd [4]: 0.0353 µM

AUGCUGUGAGGAUAUCAGUCCCAGAAAAGCUGGCCGCUGACUGAGAAGGCACAUGAGGAUCACCCAUGUUCAAC
apparent Kd [1]: 0.0102 µM
apparent Kd [2]: 0.0157 µM

UAUUUGGGCAAGAAGGCAGGUUACAGCCAGCAUUAUCCACAUGAGGAUCACCCAUGUUCGGCGACUGAGGAUAUUGCCAAACCU
apparent Kd [1]: 0.0385 µM
apparent Kd [2]: 0.0375 µM

CCGUUCGCCGAGAAGGGACAGGACUUAAUAGCGUCAGGAUAUCGCGGACCGUGAUUCUAUGACAUGAGGAUCACCCAUGUGCUU
apparent Kd [1]: 0.0347 µM
apparent Kd [2]: 0.0117 µM

GAGGCUCAUAUGUAGGAUAUUCAAGGAGCUACAUGAGGAUCACCCAUGUUCGGACGCCAAUUUUUGAAGAAGGACAAGACAGUGUU
apparent Kd [3]: 0.0546 µM
apparent Kd [4]: 0.0162 µM

From the EternaBench riboswitch data
